Assay results reported in ChEMBL document CHEMBL1123326, “Sequentially labile water-soluble prodrugs of alprazolam” (J Med Chem, 1986).

Key:
[1] = target: T1, GABA-A receptor; anion channel (Mus musculus) (UniProt Q8BHJ7+P26048+Q8QZW7+P50571+Q9R0Y8+P22723+A2AMW3+P62812+Q9JLF1+P26049+P22933+Q9D6F4+P63080+P27681+P16305); test: Ex vivo displacement of [3H]flunitrazepam from mouse GABA-A benzodiazepine receptor at 3 uM/kg iv dose; assay type: organism-based
How it was run: (§1)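 Mice dosed iv by tail vein (drugs in 0.9% NaCl, or 2% ethanol for parent; controls given vehicle); decapitated 30 min later (dose-response) or at 1, 3, 10, 30, 60 min (time course). Brain minus cerebellum homogenized in 50 vol 0.05 M Tris pH 7.4, 4 °C; incubated with ~0.77 nM [3H]flunitrazepam final, 30 min, 25 °C; GF/B filtration, scintillation counting. Mean of four measurements.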

[2] = target: T1, GABA-A receptor; anion channel (Mus musculus); test: Ex vivo inhibition of [3H]flunitrazepam binding to mouse GABA-A benzodiazepine receptor; assay type: functional; how it was run: as §1
[3] = target: T1, GABA-A receptor; anion channel (Mus musculus); test: Ex vivo displacement of [3H]flunitrazepam from mouse GABA-A benzodiazepine receptor at 10 uM/kg iv dose; assay type: organism-based; how it was run: as §1
[4] = target: T1, GABA-A receptor; anion channel (Mus musculus); test: Ex vivo displacement of [3H]flunitrazepam from mouse GABA-A benzodiazepine receptor at 1 uM/kg iv dose; assay type: organism-based; how it was run: as §1
[5] = target: T1, GABA-A receptor; anion channel (Mus musculus); test: Ex vivo displacement of [3H]flunitrazepam from mouse GABA-A benzodiazepine receptor at 30 uM/kg iv dose (Range 5-10%); assay type: organism-based; how it was run: as §1
[6] = Half-life period at 37 degrees C; assay type: ADME

Row | Compound | Control [1] | ED50 [2] | Control [3] | Control [4] | Control [5] | half-life [6]
1 | Cc1nnc(CNC(=O)CCCN)n1-c1ccc(Cl)cc1C(=O)c1ccccc1 | 51% | 320 µmol/kg | 20% | 80% | 10% | 
2 | Cc1nnc(CNC(=O)C(N)CC(C)C)n1-c1ccc(Cl)cc1C(=O)c1ccccc1 (configuration not stated) | 60% | 6 µmol/kg | 25% | 82% | 10% | 1 h
3 | Cc1nnc2n1-c1ccc(Cl)cc1C(c1ccccc1)=NC2 |  | 2.9 µmol/kg |  |  |  | 
4 | Cc1nnc(CNC(=O)CN)n1-c1ccc(Cl)cc1C(=O)c1ccccc1 | 50% | 9 µmol/kg | 3% | 65% |  | 4.33 h
